For assay [1], the system named is Bacillus subtilis. Nature of the assay: Antibacterial activity against penicillin-susceptible Bacillus subtilis ATCC 9372 incubated for 24 hrs by tube-dilution method. The assay is classed as functional. The note with it: ATCC 9372, 24 h. A digest of the protocol: (§1)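 MIC by tube dilution per NCCLS; B. subtilis ATCC9372, E. coli ATCC25922, P. aeruginosa ATCC27853 and S. aureus ATCC25923 are penicillin-susceptible strains.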

Assay [2] concerns Escherichia coli. Nature of the assay: Antibacterial activity against penicillin-susceptible Escherichia coli ATCC 25922 incubated for 24 hrs by tube-dilution method. Format: functional. The note with it: ATCC 25922, 24 h. Put shortly: as §1
The test system of assay [3] is Pseudomonas aeruginosa. Description: Antibacterial activity against penicillin-susceptible Pseudomonas aeruginosa ATCC 27853 incubated for 24 hrs by tube-dilution method. The assay is classed as functional. The note with it: ATCC 27853, 24 h. A digest of the protocol:
as §1

For assay [4], the system named is Staphylococcus aureus. Description: Antibacterial activity against penicillin-susceptible Staphylococcus aureus ATCC 25923 incubated for 24 hrs by tube-dilution method. Format: functional. The note with it: ATCC 25923, 24 h. Put shortly:
as §1

Assay [5] has as its system Staphylococcus aureus. Description: Antibacterial activity against […] Staphylococcus aureus ATCC 29213 incubated for 24 hrs by tube-dilution method. Format: functional. The note with it: ATCC 29213, 24 h. A digest of the protocol: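 Broth tube-dilution MIC run as NCCLS recommends, against the […] S. aureus strain ATCC29213.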
Assay [6] has as its system Staphylococcus aureus. Description: Antibacterial activity against penicillin-resistant Staphylococcus aureus clinical isolates incubated for 24 hrs by tube-dilution method. The assay is classed as functional.
The test system of assay [7] is Staphylococcus epidermidis. Description: Antibacterial activity against penicillin-resistant Staphylococcus epidermidis clinical isolates incubated for 24 hrs by tube-dilution method. The assay is classed as functional.
For assay [8], the system named is Streptococcus pyogenes. Nature of the assay: Antibacterial activity against penicillin-susceptible Streptococcus pyogenes clinical isolates incubated for 24 hrs by tube-dilution method. The assay is classed as functional.
The subject of assay [9] is Streptococcus pyogenes. Nature of the assay: Antibacterial activity against penicillin-resistant Streptococcus pyogenes clinical isolates incubated for 24 hrs by tube-dilution method. The assay is classed as functional.
The test system of assay [10] is Bacillus subtilis. Nature of the assay: Inhibition of FtsZ in penicillin-susceptible Bacillus subtilis ATCC 9372 assessed as lowest drug concentration causing inhibition of cell division incubated for 5 hrs by phase-contrast light microscopy. Put shortly: (§2)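 Cell division inhibition judged from bacterial cell morphology under phase-contrast light microscopy, scored as lowest concentration altering division; penicillin-susceptible strains B. subtilis ATCC9372, E. coli ATCC25922, P. aeruginosa ATCC27853, S. aureus ATCC25923.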

Assay [11] concerns Streptococcus pyogenes. Description: Potency index, ratio of MIC for oxacillin sodium to MIC for test compound against penicillin-susceptible Streptococcus pyogenes clinical isolates incubated for 24 hrs by tube-dilution method. The assay is classed as functional.
Assay [12] relates to Escherichia coli. Description: Inhibition of FtsZ in penicillin-susceptible Escherichia coli ATCC 25922 assessed as lowest drug concentration causing inhibition of cell division incubated for 5 hrs by phase-contrast light microscopy. A digest of the protocol: as §2
Assay [13] deals with Pseudomonas aeruginosa. Description: Inhibition of FtsZ in penicillin-susceptible Pseudomonas aeruginosa ATCC 27853 assessed as lowest drug concentration causing inhibition of cell division incubated for 5 hrs by phase-contrast light microscopy. Put shortly: as §2
Assay [14] concerns Streptococcus pyogenes. Nature of the assay: Potency index, ratio of MIC for sanguinarine to MIC for test compound against penicillin-susceptible Streptococcus pyogenes clinical isolates incubated for 24 hrs by tube-dilution method. The assay is classed as functional.
Assay [15] deals with Staphylococcus aureus. Description: Inhibition of FtsZ in penicillin-susceptible Staphylococcus aureus ATCC 25923 assessed as lowest drug concentration causing inhibition of cell division incubated for 5 hrs by phase-contrast light microscopy. A digest of the protocol: as §2
For assay [16], the system named is Bacillus subtilis. Nature of the assay: Potency index, ratio of MIC for curcumin to MIC for test compound against penicillin-susceptible Bacillus subtilis ATCC 9372 incubated for 24 hrs by tube-dilution method. The assay is classed as functional.
The test system of assay [17] is Bacillus subtilis. Nature of the assay: Potency index, ratio of MIC for sanguinarine to MIC for test compound against penicillin-susceptible Bacillus subtilis ATCC 9372 incubated for 24 hrs by tube-dilution method. The assay is classed as functional.
Assay [18] deals with Bacillus subtilis. Description: Potency index, ratio of MIC for ciprofloxaxin to MIC for test compound against penicillin-susceptible Bacillus subtilis ATCC 9372 incubated for 24 hrs by tube-dilution method. Format: functional.
Assay [19] deals with Bacillus subtilis. Nature of the assay: Potency index, ratio of MIC for oxacillin sodium to MIC for test compound against penicillin-susceptible Bacillus subtilis ATCC 9372 incubated for 24 hrs by tube-dilution method. The assay is classed as functional.
The species entered for a further assay is Sus scrofa. Description: Induction of porcine tubulin polymerisation at 2 times MIC for penicillin-resistant Staphylococcus aureus by fluorescence microscopy. Put shortly: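 Polymerisation of mammalian tubulin measured with a commercial tubulin assay kit, read by fluorescence of the kit reporter, with paclitaxel as the positive control for enhanced polymerisation.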

For assay [20], the system named is Staphylococcus aureus. Nature of the assay: Inhibition of FtsZ in penicillin-susceptible Staphylococcus aureus ATCC 25923 assessed as inhibition of cell division at […] incubated for 5 hrs by phase-contrast light microscopy.
Assay [21] has as its system Bacillus subtilis. Nature of the assay: Inhibition of FtsZ in penicillin-susceptible Bacillus subtilis ATCC 9372 assessed as inhibition of cell division at […] incubated for 5 hrs by phase-contrast light microscopy.

The source made the active and inactive calls. No cut-off for these calls is given here.

Take `Cc1ccc2c(c1)c1ccccc1c[n+]2C.[Cl-]`: the MIC with Bacillus subtilis [1] was 4 µg/mL; against Escherichia coli [2] it was above 128 µg/mL; against Pseudomonas aeruginosa [3] it was above 128 µg/mL; against Staphylococcus aureus [4], 64 µg/mL; against Staphylococcus aureus [5] it was 128 µg/mL; against Staphylococcus aureus [6] it was 4 µg/mL. Besides, the MIC was 128 µg/mL in assay [7]; 4 µg/mL in the assay on Streptococcus pyogenes [8]; 8 µg/mL in the assay on Streptococcus pyogenes [9]; 4 µg/mL with Bacillus subtilis [10]; above 128 µg/mL in the assay on Escherichia coli [12]; above 128 µg/mL with Pseudomonas aeruginosa [13]. Moreover, the MIC in the assay on Staphylococcus aureus [15] stood at 32 µg/mL. In addition, the Ratio in the assay on Streptococcus pyogenes [11] stood at 4; with Streptococcus pyogenes [14], 2; in the assay on Bacillus subtilis [16] it was 8; in the assay with Bacillus subtilis [17], 2; in the assay on Bacillus subtilis [18], 2; with Bacillus subtilis [19] it was 2. Further, the result in the assay listed under Sus scrofa was inactive.

Regarding `COc1cc(OC)c2c(c1)c1ccccc1c[n+]2C.[Cl-]`, the MIC was 4 µg/mL with Bacillus subtilis [1]; above 128 µg/mL in the assay with Escherichia coli [2]; above 128 µg/mL against Pseudomonas aeruginosa [3]; 128 µg/mL against Staphylococcus aureus [4]; 32 µg/mL in the assay with Staphylococcus aureus [5]; 4 µg/mL in the assay with Staphylococcus aureus [6]. The MIC in assay [7] is 64 µg/mL; against Streptococcus pyogenes [8] it was 4 µg/mL; against Streptococcus pyogenes [9] it was 8 µg/mL; in the assay with Bacillus subtilis [10], 2 µg/mL; with Escherichia coli [12], above 128 µg/mL; with Pseudomonas aeruginosa [13], 128 µg/mL. For the same molecule, in the assay with Staphylococcus aureus [15], the MIC came out at 128 µg/mL. The Ratio in the assay with Streptococcus pyogenes [11] came to 4; with Streptococcus pyogenes [14], 2; in the assay with Bacillus subtilis [16], 8; with Bacillus subtilis [17], 2; in the assay with Bacillus subtilis [18], 2; with Bacillus subtilis [19], 2. In the assay listed under Sus scrofa, the result was inactive.

As for `Cc1cc(C)c2c(c1)c1ccccc1c[n+]2C.[Cl-]`, the MIC in the assay on Bacillus subtilis [1] was 4 µg/mL; against Escherichia coli [2] it was above 128 µg/mL; against Pseudomonas aeruginosa [3], above 128 µg/mL; against Staphylococcus aureus [4], 64 µg/mL; in the assay with Staphylococcus aureus [5], 32 µg/mL; in the assay with Staphylococcus aureus [6], 4 µg/mL. Moreover, the MIC was 128 µg/mL in assay [7]; 4 µg/mL with Streptococcus pyogenes [8]; 8 µg/mL against Streptococcus pyogenes [9]; 2 µg/mL in the assay with Bacillus subtilis [10]; above 128 µg/mL in the assay on Escherichia coli [12]; 128 µg/mL with Pseudomonas aeruginosa [13]. Besides, the MIC with Staphylococcus aureus [15] was 64 µg/mL. For the same molecule, the Ratio was 4 in the assay on Streptococcus pyogenes [11]; 2 in the assay with Streptococcus pyogenes [14]; 8 in the assay on Bacillus subtilis [16]; 2 with Bacillus subtilis [17]; 2 in the assay on Bacillus subtilis [18]; 2 in the assay on Bacillus subtilis [19]. In addition, the result in the assay listed under Sus scrofa was inactive.

`C[n+]1cc2ccccc2c2cccc(OC(F)(F)F)c21.[Cl-]`: the MIC against Bacillus subtilis [1] is 4 µg/mL; with Escherichia coli [2] it was above 128 µg/mL; against Pseudomonas aeruginosa [3] it was above 128 µg/mL; against Staphylococcus aureus [4] it was 16 µg/mL; against Staphylococcus aureus [5] it was 64 µg/mL; in the assay on Staphylococcus aureus [6], 8 µg/mL. In addition, the MIC in [7] was 32 µg/mL; with Streptococcus pyogenes [8], 4 µg/mL; in the assay on Streptococcus pyogenes [9], 8 µg/mL; in the assay on Bacillus subtilis [10] it was 4 µg/mL; in the assay on Escherichia coli [12], above 128 µg/mL; in the assay with Pseudomonas aeruginosa [13], above 128 µg/mL. Further, the MIC in the assay on Staphylococcus aureus [15] came to 16 µg/mL. Besides, the Ratio came out at 4 in the assay on Streptococcus pyogenes [11]; 2 with Streptococcus pyogenes [14]; 8 in the assay on Bacillus subtilis [16]; 2 in the assay on Bacillus subtilis [17]; 2 in the assay on Bacillus subtilis [18]; 2 with Bacillus subtilis [19]. Also, the inhibition entry in the assay with Staphylococcus aureus [20] and in the assay with Bacillus subtilis [21] was “Active” each time. In the assay listed under Sus scrofa, the outcome was inactive.

(Values after ChEMBL document CHEMBL4052686, “Synthesis and antibacterial activity of 5-methylphenanthridium derivatives as FtsZ inhibitors” (2017).)
